# Results gathered from unrelated publications.
# Each line is one published result; the experiments were not run side by side.
# Target: Lymphokine-activated killer T-cell-originated protein kinase (PBK, Homo sapiens, UniProt Q96KB5)
# Residues used in one study (Q96KB5 1-322): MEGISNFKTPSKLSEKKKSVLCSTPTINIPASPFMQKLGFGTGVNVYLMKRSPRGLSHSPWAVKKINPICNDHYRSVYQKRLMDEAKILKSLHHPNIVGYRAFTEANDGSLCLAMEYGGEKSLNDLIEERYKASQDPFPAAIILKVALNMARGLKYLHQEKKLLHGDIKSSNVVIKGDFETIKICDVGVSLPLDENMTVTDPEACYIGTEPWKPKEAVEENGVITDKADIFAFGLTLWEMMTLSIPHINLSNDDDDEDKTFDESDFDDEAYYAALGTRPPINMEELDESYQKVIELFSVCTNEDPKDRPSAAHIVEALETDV
Structure (SMILES),assay,conditions,endpoint,result
N#CCCc1ccc2c(c1)-c1[nH]c3ccc([N+](=O)[O-])cc3c1CC(=O)N2,cell-free assay,0.5 µM,remaining signal,95.4%
CC(C)(C)c1nc2c(s1)c1nc(N)ncc1c1ccc(NS(=O)(=O)c3c(F)cccc3F)c(F)c12,"enzyme activity, inhibitor, radiometric",1 µM,remaining activity,92%
CC(C)(O)[C@H]1CC[C@H](Nc2ccc3ncc(-c4cccc(C(F)(F)F)c4)n3n2)CC1,"enzyme activity, inhibitor",1 µM,remaining activity,87.2%
CC/C(=N\NC(=O)NCc1cccc(O)c1)c1ccc(O)c(C)c1O,"enzyme activity, inhibitor",0.1 µM,inhibition,-7.3%
O=C(Nc1cnn(-c2csc(C(=O)NC3COC3)c2)c1)Nc1c(F)cccc1Cl,"enzyme activity, inhibitor",5 µM,remaining activity,98.2%
CCN1CCC2(CC1)NC(=O)c1c(c3ccc(Cl)c(Cl)c3n1C)C2C#N (racemic),"thermal stability, DSF",10 µM,ΔTm,-0.3 °C
CC(C)(C)c1nc(-c2cccc(NS(=O)(=O)c3c(F)cccc3F)c2F)c(-c2ccnc(N)n2)s1,"enzyme activity, inhibitor, radiometric",1 µM,remaining activity,99%
Cn1c2c(Cl)c(Cl)ccc2c2cc(N)[nH]c(=O)c21,"thermal stability, DSF",10 µM,ΔTm,0.6 °C
Cc1sc(C(=O)NC2COC2)cc1-n1cc(NC(=O)Nc2c(F)cccc2Cl)cn1,"enzyme activity, inhibitor",10 µM,remaining activity,88.5%
Cn1c2c(c3ccccc31)C(C#N)C(C)(C)NC2=O (centres unmarked),"thermal stability, DSF",10 µM,ΔTm,-0.8 °C
O=C1Nc2ccc(Cl)cc2C1=Cc1cc(Cl)c(O)c(Cl)c1,cell-free assay,0.5 µM,remaining signal,86.1%
